Experimental data taken from ChEMBL document CHEMBL1159084, “Synthesis and structure-activity relationship of 1,2,4-triazole-containing diarylpyrazolyl carboxamide as CB1 cannabinoid receptor-ligand” (Bioorg Med Chem, 2010).
pIC50: −log10 of the molar value.

Target: Cannabinoid receptor 1 (Rattus norvegicus, UniProt P20272)
Test: Displacement of [3H]CP-55940 from CB1 receptor in Sprague-Dawley rat cerebellar membrane
Set-up: species or system Cerebellum
Summary of the method: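 Membranes came from cerebella of male Sprague Dawley rats (200–300 g), homogenized in TME buffer (50 mM Tris–HCl, 1 mM EDTA, 3 mM MgCl2, pH 7.4) and spun at 48,000g for 30 min at 4 °C. They were incubated 1 h at 30 °C in TME with 0.5% fatty-acid-free BSA, then filtered on PEI-soaked GF/B, washed and counted by scintillation. IC50 values are from single determinations.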

Sequence of Cannabinoid receptor 1 (Rattus norvegicus, UniProt P20272) (P20272 whole entry): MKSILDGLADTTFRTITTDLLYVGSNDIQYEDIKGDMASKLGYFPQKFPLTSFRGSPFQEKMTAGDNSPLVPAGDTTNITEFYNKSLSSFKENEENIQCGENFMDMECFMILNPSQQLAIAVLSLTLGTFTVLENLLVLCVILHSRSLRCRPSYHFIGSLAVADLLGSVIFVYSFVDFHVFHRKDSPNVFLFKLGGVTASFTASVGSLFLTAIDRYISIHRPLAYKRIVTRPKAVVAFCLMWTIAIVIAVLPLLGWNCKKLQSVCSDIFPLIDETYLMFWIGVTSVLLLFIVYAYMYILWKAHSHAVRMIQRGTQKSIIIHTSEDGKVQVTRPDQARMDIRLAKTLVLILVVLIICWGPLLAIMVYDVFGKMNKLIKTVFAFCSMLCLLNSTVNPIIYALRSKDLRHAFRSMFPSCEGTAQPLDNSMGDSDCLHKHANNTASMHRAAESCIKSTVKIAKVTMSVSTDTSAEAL

Structure (SMILES) | pIC50
Cc1cccc(N2CCN(C(=O)c3nn(-c4ccccc4Cl)c(-c4ccc(Br)cc4)c3Cn3cncn3)CC2)c1C | 8.68
C[C@@H]1CCCC[C@@H]1NC(=O)c1nn(-c2ccc(Cl)cc2Cl)c(-c2ccc(Cl)cc2)c1Cn1cncn1 (single isomer, unassigned) | 7.74
CC(NC(=O)c1nn(-c2ccccc2Cl)c(-c2ccc(Br)cc2)c1Cn1cncn1)C(C)(C)C (stereo not drawn) | 8.22
O=C(NCC1CCCCC1)c1nn(-c2ccc(Cl)cc2Cl)c(-c2ccc(Cl)cc2)c1Cn1cncn1 | 7.64
CN1CCN(C(=O)c2nn(-c3ccccc3Cl)c(-c3ccc(Cl)cc3)c2Cn2cncn2)CC1 | 6.02
CC1CCCC(C)N1NC(=O)c1nn(-c2ccc(Cl)cc2Cl)c(-c2ccc(Cl)cc2)c1Cn1cncn1 (stereo not drawn) | 7.94
C[C@H]1CC[C@@H](NC(=O)c2nn(-c3ccc(Cl)cc3Cl)c(-c3ccc(Cl)cc3)c2Cn2cncn2)CC1 | 7.77
CCN1CCN(C(=O)c2nn(-c3ccc(Cl)cc3Cl)c(-c3ccc(Br)cc3)c2Cn2cncn2)CC1 | 6.55
CCN1CCN(C(=O)c2nn(-c3ccccc3Cl)c(-c3ccc(Cl)cc3)c2Cn2cncn2)CC1 | 5.98
N#CC1(NC(=O)c2nn(-c3ccccc3Cl)c(-c3ccc(Br)cc3)c2Cn2cncn2)CC1 | 7.71
CC(C)(NC(=O)c1nn(-c2ccc(Cl)cc2Cl)c(-c2ccc(Cl)cc2)c1Cn1cncn1)c1ccccc1 | 8.13
Cc1cccc(N2CCN(C(=O)c3nn(-c4ccc(Cl)cc4Cl)c(-c4ccc(Cl)cc4)c3Cn3cncn3)CC2)c1C | 7.94
O=C(NC1(c2ccccc2)CC1)c1nn(-c2ccc(Cl)cc2Cl)c(-c2ccc(Br)cc2)c1Cn1cncn1 | 8.10
O=C(NC1CCCCCC1)c1nn(-c2ccc(Cl)cc2Cl)c(-c2ccc(Br)cc2)c1Cn1cncn1 | 8.07
O=C(NCC1CCCCC1)c1nn(-c2ccc(Cl)cc2Cl)c(-c2ccc(Br)cc2)c1Cn1cncn1 | 7.69
O=C(NC1CCCCCC1)c1nn(-c2ccc(Cl)cc2Cl)c(-c2ccc(Cl)cc2)c1Cn1cncn1 | 7.95
O=C(NN1CCCCC1)c1nn(-c2ccccc2Cl)c(-c2ccc(Br)cc2)c1Cn1cncn1 | 8.28
O=C(NCc1ccccn1)c1nn(-c2ccccc2Cl)c(-c2ccc(Br)cc2)c1Cn1cncn1 | 7.20
Cc1cccc(N2CCN(C(=O)c3nn(-c4ccccc4Cl)c(-c4ccc(Cl)cc4)c3Cn3cncn3)CC2)c1C | 8.22
CCCCC(CC)CNC(=O)c1nn(-c2ccc(Cl)cc2Cl)c(-c2ccc(Cl)cc2)c1Cn1cncn1 (stereo not drawn) | 7.69
O=C(NNC(=O)C1CCCCC1)c1nn(-c2ccc(Cl)cc2Cl)c(-c2ccc(Cl)cc2)c1Cn1cncn1 | 6.72
O=C(NC1(c2ccccc2)CC1)c1nn(-c2ccc(Cl)cc2Cl)c(-c2ccc(Cl)cc2)c1Cn1cncn1 | 8.29

Results, then the compound that gave them:

pIC50 | Structure (SMILES)
8.70 | O=C(NC1(c2ccccc2)CC1)c1nn(-c2ccccc2Cl)c(-c2ccc(Br)cc2)c1Cn1cncn1
8.64 | O=C(c1nn(-c2ccccc2Cl)c(-c2ccc(Br)cc2)c1Cn1cncn1)N1CCN(c2cccc(Cl)c2)CC1
8.65 | O=C(c1nn(-c2ccccc2Cl)c(-c2ccc(Br)cc2)c1Cn1cncn1)N1CCN(c2cccc(Cl)c2Cl)CC1
8.66 | CC(NC(=O)c1nn(-c2ccccc2Cl)c(-c2ccc(Br)cc2)c1Cn1cncn1)c1ccc(Cl)cc1Cl (stereo not drawn)
8.59 | CC(NC(=O)c1nn(-c2ccc(Cl)cc2Cl)c(-c2ccc(Cl)cc2)c1Cn1cncn1)c1ccc(Cl)cc1Cl (stereo not drawn)
8.77 | O=C(NC1(c2ccc(Cl)cc2)CC1)c1nn(-c2ccccc2Cl)c(-c2ccc(Br)cc2)c1Cn1cncn1
8.70 | CC(NC(=O)c1nn(-c2ccccc2Cl)c(-c2ccc(Cl)cc2)c1Cn1cncn1)c1ccc(Cl)cc1Cl (stereo not drawn)
8.74 | CC(NC(=O)c1nn(-c2ccccc2Cl)c(-c2ccc(Cl)cc2)c1Cn1cncn1)c1ccc(Br)cc1 (stereo not drawn)
8.31 | CC(C)(C)NC(=O)c1nn(-c2ccc(Cl)cc2Cl)c(-c2ccc(Cl)cc2)c1Cn1cncn1
8.42 | O=C(NN1CCCCC1)c1nn(-c2ccc(Cl)cc2Cl)c(-c2ccc(Cl)cc2)c1Cn1cncn1
8.96 | CC(NC(=O)c1nn(-c2ccccc2Cl)c(-c2ccc(Br)cc2)c1Cn1cncn1)c1ccc(Br)cc1 (stereo not drawn)
8.85 | CC(NC(=O)c1nn(-c2ccc(Cl)cc2Cl)c(-c2ccc(Br)cc2)c1Cn1cncn1)c1ccc(Br)cc1 (stereo not drawn)
8.44 | CCC(C)(C)NC(=O)c1nn(-c2ccc(Cl)cc2Cl)c(-c2ccc(Br)cc2)c1Cn1cncn1
8.66 | CC(NC(=O)c1nn(-c2ccc(Cl)cc2Cl)c(-c2ccc(Br)cc2)c1Cn1cncn1)c1ccc(Cl)cc1Cl (stereo not drawn)
8.80 | O=C(NC1CCCCC1)c1nn(-c2ccccc2Cl)c(-c2ccc(Br)cc2)c1Cn1cncn1
8.48 | O=C(NC1(C(F)(F)F)CC1)c1nn(-c2ccc(Cl)cc2Cl)c(-c2ccc(Br)cc2)c1Cn1cncn1
8.57 | O=C(NC1CCCCCC1)c1nn(-c2ccccc2Cl)c(-c2ccc(Br)cc2)c1Cn1cncn1

Target: Cannabinoid receptor 2 (Homo sapiens, UniProt P34972)
Test: Displacement of [3H]WIN-55212-2 from human recombinant CB2 receptor expressed in CHO-K1 cell membrane
Assay type: cell membranes
Summary of the method: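 CB2 membranes were from CHO K-1 cells transfected with human CB2, prepared in TME buffer (pH 7.4) and incubated with 3 nM [3H]WIN55,212-2 in TME plus 0.5% fatty-acid-free BSA for 1 h at 30 °C. Bound label was filtered on PEI-soaked GF/B, washed with ice-cold buffer containing 0.1% BSA, and counted by scintillation. IC50 values are from single determinations.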

Sequence of Cannabinoid receptor 2 (P34972 whole entry): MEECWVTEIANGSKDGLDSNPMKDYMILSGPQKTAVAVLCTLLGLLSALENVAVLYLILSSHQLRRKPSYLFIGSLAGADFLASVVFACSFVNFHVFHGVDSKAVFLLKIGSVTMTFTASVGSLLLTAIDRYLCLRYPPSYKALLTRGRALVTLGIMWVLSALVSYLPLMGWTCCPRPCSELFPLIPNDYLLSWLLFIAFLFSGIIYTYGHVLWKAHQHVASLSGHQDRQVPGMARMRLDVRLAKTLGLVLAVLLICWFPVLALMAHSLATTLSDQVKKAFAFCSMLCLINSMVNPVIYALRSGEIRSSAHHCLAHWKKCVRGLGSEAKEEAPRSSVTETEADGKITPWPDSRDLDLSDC

pIC50 | Structure (SMILES)
5.49 | O=C(NC1(c2ccccc2)CC1)c1nn(-c2ccccc2Cl)c(-c2ccc(Br)cc2)c1Cn1cncn1
6.53 | O=C(c1nn(-c2ccccc2Cl)c(-c2ccc(Br)cc2)c1Cn1cncn1)N1CCN(c2cccc(Cl)c2)CC1
6.24 | O=C(c1nn(-c2ccccc2Cl)c(-c2ccc(Br)cc2)c1Cn1cncn1)N1CCN(c2cccc(Cl)c2Cl)CC1
5.62 | CC(NC(=O)c1nn(-c2ccccc2Cl)c(-c2ccc(Br)cc2)c1Cn1cncn1)c1ccc(Cl)cc1Cl (stereo not drawn)
5.59 | O=C(NC1(c2ccc(Cl)cc2)CC1)c1nn(-c2ccccc2Cl)c(-c2ccc(Br)cc2)c1Cn1cncn1
5.48 | CC(NC(=O)c1nn(-c2ccccc2Cl)c(-c2ccc(Cl)cc2)c1Cn1cncn1)c1ccc(Cl)cc1Cl (stereo not drawn)
5.45 | CC(NC(=O)c1nn(-c2ccccc2Cl)c(-c2ccc(Cl)cc2)c1Cn1cncn1)c1ccc(Br)cc1 (stereo not drawn)
5.75 | CC(NC(=O)c1nn(-c2ccccc2Cl)c(-c2ccc(Br)cc2)c1Cn1cncn1)c1ccc(Br)cc1 (stereo not drawn)
5.19 | CC(NC(=O)c1nn(-c2ccc(Cl)cc2Cl)c(-c2ccc(Br)cc2)c1Cn1cncn1)c1ccc(Br)cc1 (stereo not drawn)
5.39 | O=C(NC1CCCCC1)c1nn(-c2ccccc2Cl)c(-c2ccc(Br)cc2)c1Cn1cncn1

Structure (SMILES) | pIC50
Cc1cccc(N2CCN(C(=O)c3nn(-c4ccccc4Cl)c(-c4ccc(Br)cc4)c3Cn3cncn3)CC2)c1C | 6.26

Tested on: not listed separately
Test: Selectivity for Sprague-Dawley rat CB1 receptor over human recombinant CB2 receptor
Summary of the method: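 Selectivity is the ratio of the hCB2 IC50 to the rCB1 IC50. The hCB2 IC50 came from CHO-K1 membrane displacement of [3H]WIN55,212-2, and the rCB1 IC50 from rat cerebellar membrane binding. Both binding assays ran 1 h at 30 °C with filtration and scintillation counting.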

Ratio IC50 | Structure (SMILES)
1620 | O=C(NC1(c2ccccc2)CC1)c1nn(-c2ccccc2Cl)c(-c2ccc(Br)cc2)c1Cn1cncn1
130 | O=C(c1nn(-c2ccccc2Cl)c(-c2ccc(Br)cc2)c1Cn1cncn1)N1CCN(c2cccc(Cl)c2)CC1
262 | O=C(c1nn(-c2ccccc2Cl)c(-c2ccc(Br)cc2)c1Cn1cncn1)N1CCN(c2cccc(Cl)c2Cl)CC1
1100 | CC(NC(=O)c1nn(-c2ccccc2Cl)c(-c2ccc(Br)cc2)c1Cn1cncn1)c1ccc(Cl)cc1Cl (stereo not drawn)
1510 | O=C(NC1(c2ccc(Cl)cc2)CC1)c1nn(-c2ccccc2Cl)c(-c2ccc(Br)cc2)c1Cn1cncn1
1660 | CC(NC(=O)c1nn(-c2ccccc2Cl)c(-c2ccc(Cl)cc2)c1Cn1cncn1)c1ccc(Cl)cc1Cl (stereo not drawn)
1950 | CC(NC(=O)c1nn(-c2ccccc2Cl)c(-c2ccc(Cl)cc2)c1Cn1cncn1)c1ccc(Br)cc1 (stereo not drawn)
1630 | CC(NC(=O)c1nn(-c2ccccc2Cl)c(-c2ccc(Br)cc2)c1Cn1cncn1)c1ccc(Br)cc1 (stereo not drawn)
4630 | CC(NC(=O)c1nn(-c2ccc(Cl)cc2Cl)c(-c2ccc(Br)cc2)c1Cn1cncn1)c1ccc(Br)cc1 (stereo not drawn)
2540 | O=C(NC1CCCCC1)c1nn(-c2ccccc2Cl)c(-c2ccc(Br)cc2)c1Cn1cncn1

Structure (SMILES) | Ratio IC50
Cc1cccc(N2CCN(C(=O)c3nn(-c4ccccc4Cl)c(-c4ccc(Br)cc4)c3Cn3cncn3)CC2)c1C | 264

Target: Cannabinoid receptor 1 (Homo sapiens, UniProt P21554)
Test: Inverse agonist activity at human recombinant CB1 receptor expressed in CHO cells by luciferase reporter gene assay
Assay type: functional, cell-based

Sequence of Cannabinoid receptor 1 (Homo sapiens, UniProt P21554) (P21554 whole entry): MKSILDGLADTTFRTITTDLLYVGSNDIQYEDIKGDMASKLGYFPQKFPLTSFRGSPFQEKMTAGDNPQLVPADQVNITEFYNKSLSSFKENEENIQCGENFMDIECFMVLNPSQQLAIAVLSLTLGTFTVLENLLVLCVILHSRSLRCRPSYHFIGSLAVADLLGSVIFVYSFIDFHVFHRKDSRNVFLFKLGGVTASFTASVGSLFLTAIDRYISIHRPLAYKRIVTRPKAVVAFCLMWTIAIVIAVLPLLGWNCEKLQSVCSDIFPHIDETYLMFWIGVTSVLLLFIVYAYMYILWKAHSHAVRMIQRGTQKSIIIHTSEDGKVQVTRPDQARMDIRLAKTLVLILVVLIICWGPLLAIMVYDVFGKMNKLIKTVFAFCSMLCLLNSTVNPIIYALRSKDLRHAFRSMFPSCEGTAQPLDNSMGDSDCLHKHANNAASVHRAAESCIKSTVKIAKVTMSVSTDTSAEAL

pIC50 | Structure (SMILES)
8.60 | CC(NC(=O)c1nn(-c2ccccc2Cl)c(-c2ccc(Br)cc2)c1Cn1cncn1)c1ccc(Br)cc1 (stereo not drawn)
7.55 | CC(NC(=O)c1nn(-c2ccc(Cl)cc2Cl)c(-c2ccc(Br)cc2)c1Cn1cncn1)c1ccc(Br)cc1 (stereo not drawn)
